Legend:
Huh-7 = experiment: Antiproliferative activity against human Huh-7 cells assessed as growth inhibition at 100 ug/mL incubated for 48 hrs by SRB assay relative to control; format: functional; conditions: read-out: GI
Method in brief: (§1)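 SRB assay: cells seeded at 3×10^3/well, allowed 24 h to attach, then exposed to 100 µg/mL for 48 h, three wells per concentration, DMSO 1% v/v vehicle control. Cells fixed with 20% trichloroacetic acid and stained with 0.4% SRB, then OD read at 570 nm. Survival fraction taken as treated OD/control OD.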

MG-63 = experiment: Antiproliferative activity against human MG-63 cells assessed as growth inhibition at 100 ug/mL incubated for 48 hrs by SRB assay relative to control; format: functional; conditions: read-out: GI; method in brief: as §1
MCF7 = experiment: Antiproliferative activity against human MCF7 cells assessed as growth inhibition at 100 ug/mL incubated for 48 hrs by SRB assay relative to control; format: functional; conditions: read-out: GI; method in brief: as §1
Caco-2 = experiment: Antiproliferative activity against human Caco-2 cells assessed as growth inhibition at 100 ug/mL incubated for 48 hrs by SRB assay relative to control; format: functional; conditions: read-out: GI; method in brief: as §1
HepG2 [1] = experiment: Antiproliferative activity against human HepG2 cells assessed as growth inhibition at 100 ug/mL incubated for 48 hrs by SRB assay relative to control; format: functional; conditions: read-out: GI; method in brief: as §1
HeLa = experiment: Antiproliferative activity against human HeLa cells assessed as growth inhibition at 100 ug/mL incubated for 48 hrs by SRB assay relative to control; format: functional; conditions: read-out: GI; method in brief: as §1
HCT-116 [2] = experiment: Antiproliferative activity against human HCT-116 cells assessed as growth inhibition at 100 ug/mL incubated for 48 hrs by SRB assay relative to control; format: functional; conditions: read-out: GI; method in brief: as §1
MDA-MB-468 = experiment: Antiproliferative activity against human MDA-MB-468 cells assessed as growth inhibition at 100 ug/mL incubated for 48 hrs by SRB assay relative to control; format: functional; conditions: read-out: GI; method in brief: as §1
[3] = Cytotoxicity against human oral epithelial cells (OEC) assessed as growth inhibition at 100 ug/mL incubated for 48 hrs by SRB assay relative to control; format: toxicity, cell-based, Oral epithelial cell; conditions: at 100 µg/mL, read-out: GI; method in brief: as §1
FaDu = experiment: Antiproliferative activity against human FaDu cells assessed as growth inhibition at 100 ug/mL incubated for 48 hrs by SRB assay relative to control; format: functional; conditions: read-out: GI; method in brief: as §1
[4] = Cytotoxicity against HSF cells assessed as growth inhibition at 100 ug/mL incubated for 48 hrs by SRB assay relative to control; format: toxicity, cell-based; conditions: human, at 100 µg/mL, read-out: GI; method in brief: as §1
[5] = Antiproliferative activity against human HNO 97 cell line assessed as growth inhibition at 100 ug/mL incubated for 48 hrs by SRB assay relative to control; format: functional; conditions: read-out: GI; method in brief: as §1
A-375 [6] = experiment: Antiproliferative activity against human A-375 cells assessed as growth inhibition at 100 ug/mL incubated for 48 hrs by SRB assay relative to control; format: functional; conditions: read-out: GI; method in brief: as §1
HCT-116 [7] = experiment: Cytotoxicity against human HCT-116 cells assessed as inhibition of cell growth incubated for 48 hrs by SRB assay; format: functional, cell-based; conditions: HCT-116, 48 h
Method in brief: (§2)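 Cells plated at 3×10^3/well and left 24 h to attach. Treated at 12.5, 25, 50 and 62.5 µg/mL for 48 h, three wells per concentration, with DMSO (1% v/v) vehicle control. Fixed with 20% TCA, stained with 0.4% SRB, OD read at 570 nm. Survival fraction = treated OD/control OD. IC50 from sigmoidal dose-response curve fitting.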

[8] = Cytotoxicity against human HNO 97 cell line assessed as inhibition of cell growth incubated for 48 hrs by SRB assay; format: functional, cell-based; conditions: HNO 97, 48 h; method in brief: as §2
A-375 [9] = experiment: Cytotoxicity against human A-375 cells assessed as inhibition of cell growth incubated for 48 hrs by SRB assay; format: functional, cell-based; conditions: A-375, 48 h; method in brief: as §2
HepG2 [10] = experiment: Cytotoxicity against human HepG2 cells assessed as inhibition of cell growth incubated for 48 hrs by SRB assay; format: functional, cell-based; conditions: HepG2, 48 h; method in brief: as §2

| Structure (SMILES) | inhibition of growth at 100 µg/mL (Huh-7) [%] | inhibition of growth at 100 µg/mL (MG-63) [%] | inhibition of growth at 100 µg/mL (MCF7) [%] | inhibition of growth at 100 µg/mL (Caco-2) [%] | inhibition of growth at 100 µg/mL (HepG2 [1]) [%] | inhibition of growth at 100 µg/mL (HeLa) [%] | inhibition of growth at 100 µg/mL (HCT-116 [2]) [%] | inhibition of growth at 100 µg/mL (MDA-MB-468) [%] | inhibition at 48 h, 100 ug/mL [3] [%] | inhibition of growth at 100 µg/mL (FaDu) [%] | inhibition at 48 h, 100 ug/mL [4] [%] | inhibition of growth at 100 µg/mL [5] [%] | inhibition of growth at 100 µg/mL (A-375 [6]) [%] | IC50 (HCT-116 [7]) [µM] | IC50 [8] [µM] | IC50 (A-375 [9]) [µM] | IC50 (HepG2 [10]) [µM] |
| --- | --- | --- | --- | --- | --- | --- | --- | --- | --- | --- | --- | --- | --- | --- | --- | --- | --- |
| COc1cccc(/C=N/NC(=O)c2nnn(-c3ccc(Br)cc3)c2C)c1OC | 70 | 63 | 60 | 47 | 69 | 68 | 69 | 63 | 19 | 79 | 35 | 77 | 73 | – | – | – | – |
| COc1cccc(/C=N/NC(=O)c2nnn(-c3ccc([N+](=O)[O-])cc3)c2C)c1OC | 56 | 44 | 63 | 32 | 56 | 52 | 56 | 56 | 36 | 56 | 19 | 54 | 75 | – | – | – | – |
| Cc1c(C(=O)N/N=C/c2ccccc2)nnn1-c1ccc(Br)cc1 | 67 | 75 | 87 | 37 | 72 | 79 | 87 | 65 | 23 | 83 | 4 | 89 | 72 | 16.9 | – | – | – |
| COc1cccc2c1C(=O)c1c(O)c3c(c(O)c1C2=O)C[C@@](O)(C(=O)CO)C[C@@H]3O[C@H]1C[C@H](N)[C@H](O)[C@H](C)O1 [DOXORUBICIN] | 63 | 51 | 69 | 71 | 72 | 76 | 76 | 73 | 41 | 61 | 42 | 59 | 52 | 10.5 | 9.01 | 14.5 | 11 |
| Cc1c(C(=O)N/N=C/c2ccccc2)nnn1-c1ccc(F)cc1 | 37 | 68 | 80 | 20 | 54 | 52 | 74 | 44 | 16 | 70 | 14 | 74 | 42 | – | – | – | – |
| COc1cc(/C=N/NC(=O)c2nnn(-c3ccc(Cl)cc3)c2C)cc(OC)c1OC | 78 | 38 | 50 | 53 | 43 | 42 | 64 | 59 | 25 | 69 | 34 | 74 | 63 | – | – | – | – |
| COc1ccc(/C=N/NC(=O)c2nnn(-c3ccc(Br)cc3)c2C)cc1OC | 53 | 42 | 86 | 40 | 59 | 65 | 63 | 54 | 28 | 69 | 20 | 86 | 77 | – | – | – | – |
| COc1cc(/C=N/NC(=O)c2nnn(-c3ccc(F)cc3)c2C)cc(OC)c1OC | 75 | 63 | 68 | 58 | 79 | 56 | 73 | 72 | 32 | 72 | 38 | 79 | 85 | 18.8 | 15.7 | 13.2 | 35.7 |
| COc1ccc(/C=N/NC(=O)c2nnn(-c3ccc(F)cc3)c2C)cc1OC | 65 | 84 | 87 | 49 | 81 | 78 | 81 | 65 | 33 | 89 | 21 | 84 | 82 | – | – | – | – |
| COc1cccc(/C=N/NC(=O)c2nnn(-c3ccc(F)cc3)c2C)c1OC | 68 | 42 | 78 | 36 | 49 | 45 | 64 | 52 | 13 | 70 | 9 | 69 | 71 | – | – | – | – |
| COc1cc(/C=N/NC(=O)c2nnn(-c3ccc([N+](=O)[O-])cc3)c2C)cc(OC)c1OC | 74 | 40 | 49 | 60 | 44 | 29 | 35 | 70 | 39 | 70 | 28 | 68 | 50 | – | – | – | – |
| COc1cc(/C=N/NC(=O)c2nnn(-c3ccc(Br)cc3)c2C)cc(OC)c1OC | 75 | 67 | 72 | 64 | 76 | 60 | 82 | 76 | 52 | 73 | 51 | 68 | 60 | – | – | – | – |

From ChEMBL document CHEMBL6182834, “Dual EGFR and telomerase inhibitory potential of new triazole tethered Schiff bases endowed with apoptosis: design, synthesis, and biological assessments” (RSC Med Chem, 2025)
